DENV2 CPE rescue – protects cells from dengue virus 2 cytopathic effect; hit rate 1.7% among 350,000; DENV2-infected cells, cytopathic effect rescue, plate reader; CPE inhibition, % at 9.99 µM; in the data active means CPE inhibition above about 20%, passing the limit was not always enough; inconclusive means no clear call, values can overlap the other calls; tested in BHK-21 cells;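 further: 0% = median of neutral control wells and 100% = median of positive control wells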
SIRT5 inh – inhibitors of human sirtuin-5 desuccinylase; Q9NXA8; Purified SirT5, succinyl-peptide AMC, trypsin-coupled fluorescence; inhibition, % at 15 µM; hit rate 1.1% among 330,000; AID 652115; in the data active means inhibition above about 15%; inconclusive means no clear call, values can overlap the other calls
E-selectin induc – E-selectin induction on HUVECs. activation, % at 7.58 µM. hit rate 0.37% among 260,000. HUVEC E-selectin immunofluorescence imaging; normalized: neutral wells 0, TNF-alpha wells 100. P16581;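 active means mean E-selectin-positive cell signal at least 10% of the positive control, reached in at least 60% of replicates, without over 20% cell loss; inconclusive means no rule given, readout overlaps actives, possibly toxicity-flagged; inactive means the rest, including those meeting only one limit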
Target sequence (P16581 whole entry, looked up): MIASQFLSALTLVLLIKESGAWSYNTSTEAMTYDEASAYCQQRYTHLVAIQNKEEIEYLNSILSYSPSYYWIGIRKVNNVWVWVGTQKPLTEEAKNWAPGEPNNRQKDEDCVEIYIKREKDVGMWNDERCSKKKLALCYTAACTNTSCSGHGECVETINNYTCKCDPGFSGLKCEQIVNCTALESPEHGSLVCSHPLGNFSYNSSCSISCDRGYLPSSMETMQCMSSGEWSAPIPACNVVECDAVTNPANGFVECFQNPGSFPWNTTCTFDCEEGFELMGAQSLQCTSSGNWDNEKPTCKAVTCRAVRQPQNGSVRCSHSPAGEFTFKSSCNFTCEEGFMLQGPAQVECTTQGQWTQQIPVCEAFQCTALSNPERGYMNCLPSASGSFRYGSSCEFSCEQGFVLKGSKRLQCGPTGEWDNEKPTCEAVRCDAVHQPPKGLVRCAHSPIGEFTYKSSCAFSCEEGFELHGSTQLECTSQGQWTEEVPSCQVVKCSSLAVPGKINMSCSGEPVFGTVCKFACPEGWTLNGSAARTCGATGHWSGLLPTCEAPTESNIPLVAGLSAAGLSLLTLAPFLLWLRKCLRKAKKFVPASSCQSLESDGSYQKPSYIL
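Test system: HUVEC | Signal: Immunofluorescence imaging | Read-out: Percent E-selectin-positive cells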
Numbers without * were called inactive. Shown are actives, neighbours in structure and some others; about 2.9% of the full set was active somewhere.

What do the screens show for `COc1ccc(-n2c(CN3CCN(C)CC3)nc3ccc([N+](=O)[O-])cc3c2=O)c(OC)c1`?
DENV2 CPE rescue: inconclusive; SIRT5 inh: -2; E-selectin induc: 0

How did CCNC(=O)C[C@H]1CC[C@H]2[C@H](COc3ccc(NC(=O)c4ccc5c(c4)OCO5)cc3C(=O)N2C)O1 do in these assays?
DENV2 CPE rescue: -7; SIRT5 inh: 1; E-selectin induc: 0

What do the screens show for `Nc1nc(-c2ccc(Cl)cc2)nc(-c2ccc(Cl)cc2)n1`?
DENV2 CPE rescue: 7; SIRT5 inh: 29*; E-selectin induc: -1

How did CO[C@H]1CN(C)C(=O)c2cc(NC(=O)C3CCC3)ccc2OC[C@H](C)N(C)C[C@@H]1C do in these assays?
DENV2 CPE rescue: 73*; SIRT5 inh: -1; E-selectin induc: 0

What do the screens show for `Cc1noc(C)c1S(=O)(=O)Nc1ccc2c(c1)C(=O)N([C@H](C)CO)C[C@H](C)[C@@H](CN(C)C(=O)Nc1ccc(F)cc1)OCCCC[C@H](C)O2`?
DENV2 CPE rescue: -3; SIRT5 inh: 3; E-selectin induc: 0

Results for C[C@@H]1CCCCO[C@@H](CN(C)S(=O)(=O)c2ccc(Cl)cc2)[C@@H](C)CN([C@@H](C)CO)C(=O)c2cc(NC(=O)Nc3ccc(F)cc3)ccc2O1 ?
DENV2 CPE rescue: 29*; SIRT5 inh: 7

What do the screens show for `CC(=O)NC(c1cc(Cl)c2cccnc2c1O)C(C)C` (centres undefined)?
DENV2 CPE rescue: 42*; E-selectin induc: 0

Results for CC(C)NC(=O)N(C)C[C@@H]1Oc2ncc(C#Cc3ccc(F)cc3)cc2C(=O)N([C@@H](C)CO)C[C@H]1C ?
DENV2 CPE rescue: 25*; SIRT5 inh: 1; E-selectin induc: 0

How did O=C(c1ccccn1)N1CC(=O)N2[C@@H](CO)[C@@H](c3ccc(C#Cc4ccccc4)cc3)[C@@H]2C1 do in these assays?
DENV2 CPE rescue: 3; SIRT5 inh: 2; E-selectin induc: 0

Results for COc1ccc(CCN(Cc2ccccn2)C(=S)Nc2ccccc2F)cc1OC ?
DENV2 CPE rescue: 4; SIRT5 inh: -6; E-selectin induc: 2

What do the screens show for `C[C@@H]1CN([C@@H](C)CO)C(=O)c2cccc(NC(=O)NC3CCCCC3)c2O[C@@H]1CN(C)S(=O)(=O)c1ccc(Cl)cc1`?
DENV2 CPE rescue: 16; SIRT5 inh: 1; E-selectin induc: 0

How did C[C@H]1CN([C@@H](C)CO)C(=O)Cc2cc(NS(=O)(=O)c3ccccc3)ccc2O[C@@H]1CN(C)Cc1ccc(C(F)(F)F)cc1 do in these assays?
DENV2 CPE rescue: 8; SIRT5 inh: 1; E-selectin induc: 0

What do the screens show for `CCOC(=O)C1=CN(Cc2cccc(F)c2)S(=O)(=O)N(C)C1c1ccccc1` (centres undefined)?
DENV2 CPE rescue: -5; SIRT5 inh: -5; E-selectin induc: -1

Results for C[C@H](CO)N1C[C@H](C)[C@H](CN(C)Cc2ccncc2)OCCCC[C@H](C)Oc2ccc(NS(=O)(=O)c3ccccc3)cc2C1=O ?
DENV2 CPE rescue: 73*; SIRT5 inh: 1

How did COc1ccc2c3c([nH]c2c1)[C@H](CO)N(C)CC31CN(C(=O)C2CC2)C1 do in these assays?
DENV2 CPE rescue: 45*; SIRT5 inh: -6; E-selectin induc: 0

How did Cn1cnc(S(=O)(=O)N2CC[C@@H]3[C@H](CO)Nc4ccc(C#Cc5ccc(F)cc5)cc4[C@@H]32)c1 do in these assays?
DENV2 CPE rescue: 27*; SIRT5 inh: 3; E-selectin induc: 0

What do the screens show for `C[C@@H]1CN([C@@H](C)CO)C(=O)c2cc(NS(=O)(=O)c3cn(C)cn3)ccc2O[C@H]1CN(C)Cc1ccc(C(F)(F)F)cc1`?
DENV2 CPE rescue: -11; SIRT5 inh: -7; E-selectin induc: -2

Results for O=C(CN1C(=O)NC2(CCCCC2)C1=O)NNC(=O)C1CC1 ?
DENV2 CPE rescue: 6; SIRT5 inh: 1; E-selectin induc: -1

Results for CCC(Cc1ccccc1)NC(=O)c1ccc2nc(N3CCOCC3)sc2c1 (centres undefined) ?
DENV2 CPE rescue: 2; E-selectin induc: 0

Results for CN1CCN(C2CN(Cc3ccccc3)S(=O)(=O)C2)CC1 (centres undefined) ?
DENV2 CPE rescue: -14; SIRT5 inh: 0; E-selectin induc: 1

What do the screens show for `C[C@H]1CN([C@@H](C)CO)C(=O)c2cc(NS(=O)(=O)c3cn(C)cn3)ccc2O[C@@H]1CN(C)Cc1ccc(C(=O)Nc2ccccc2N)cc1`?
DENV2 CPE rescue: -1

Results for Cc1ccn2c(NC3CCCC3)c(-c3ccncc3)nc2c1 ?
DENV2 CPE rescue: -2; SIRT5 inh: -2

Results for Cc1ccc(S(=O)(=O)Nc2ccc3c(c2)C(=O)N([C@@H](C)CO)C[C@H](C)[C@H](CN(C)S(=O)(=O)c2ccc(F)cc2)OCCCC[C@@H](C)O3)cc1 ?
DENV2 CPE rescue: 12; SIRT5 inh: 18*; E-selectin induc: 0

How did CCC(C)n1c(SCc2ccc([N+](=O)[O-])cc2)nc2ccsc2c1=O (centres undefined) do in these assays?
DENV2 CPE rescue: 3; SIRT5 inh: 2

Results for CC1CCN(CC(=O)Nc2cccc([N+](=O)[O-])c2)CC1 ?
DENV2 CPE rescue: -3; SIRT5 inh: 0

Results for C=CCC[C@H](CCCCC)OC(=O)/C=C/[C@H](O)[C@@H](O)C[C@H](O)CC=C ?
DENV2 CPE rescue: inconclusive; SIRT5 inh: 2; E-selectin induc: -5

What do the screens show for `COc1ccc(NC(=O)CCCC2=NS(=O)(=O)c3ccccc3N2)cc1`?
DENV2 CPE rescue: 0; SIRT5 inh: -3; E-selectin induc: 0

What do the screens show for `CC=Cc1ccc2n(c1=O)C[C@H]1[C@H](CO)[C@@H](C(=O)NC3Cc4ccccc4C3)N(CC3CCCC3)[C@@H]21` (mixture of isomers)?
DENV2 CPE rescue: -16; SIRT5 inh: -2; E-selectin induc: -1

Results for COc1ccc(S(=O)(=O)N(C)C[C@H]2Oc3ccc(NS(=O)(=O)c4ccc(Cl)cc4)cc3C(=O)N([C@H](C)CO)C[C@H]2C)cc1 ?
DENV2 CPE rescue: 0; SIRT5 inh: 3; E-selectin induc: -1

What do the screens show for `COc1cccc(C#Cc2cnc3c(c2)C(=O)N([C@H](C)CO)C[C@@H](C)[C@H](CN(C)C(=O)C2CCC2)O3)c1`?
DENV2 CPE rescue: 20*; SIRT5 inh: 4; E-selectin induc: 1

What do the screens show for `CC(C)CC#Cc1ccc2c(c1)O[C@@H](CN(C)Cc1ccccc1F)[C@H](C)CN([C@@H](C)CO)S2(=O)=O`?
DENV2 CPE rescue: 12; SIRT5 inh: 1; E-selectin induc: 0

Results for COc1ccc(NC(=O)NC2(C(=O)N3CCOCC3)CCCCC2)cc1 ?
DENV2 CPE rescue: inconclusive; SIRT5 inh: -3; E-selectin induc: 39*

How did C[C@@H]1CCCCO[C@H](CN(C)C(=O)c2ccccc2)[C@@H](C)CN([C@H](C)CO)C(=O)c2cc(NC(=O)Nc3ccc4c(c3)OCO4)ccc2O1 do in these assays?
DENV2 CPE rescue: 3; SIRT5 inh: 2; E-selectin induc: 0

How did CC(C)C1C(=O)N(Cc2cn(CCC3OCCO3)nn2)CCS(=O)(=O)N1Cc1ccc(-c2cccc(N(C)C)c2)cc1 (centres undefined) do in these assays?
DENV2 CPE rescue: -1; SIRT5 inh: -3; E-selectin induc: 0

How did C[C@@H]1CN([C@H](C)CO)C(=O)c2cccc(NS(=O)(=O)c3cccs3)c2O[C@@H]1CN(C)S(=O)(=O)c1cn(C)cn1 do in these assays?
DENV2 CPE rescue: -3; SIRT5 inh: -3; E-selectin induc: 0

What do the screens show for `CCc1ccccc1NC(=O)CN1CCN(C(=O)CN2C(=O)NC3(CCCCC3C)C2=O)CC1` (centres undefined)?
DENV2 CPE rescue: -4; SIRT5 inh: -3

Results for C/C=C/c1ccc2c(c1)O[C@H](CN(C)C(=O)CC)[C@@H](C)CN([C@H](C)CO)S2(=O)=O ?
DENV2 CPE rescue: -10; SIRT5 inh: 6; E-selectin induc: 74*

What do the screens show for `O=C(c1cccc(F)c1)N1CCCCN2[C@H](CO)[C@H](c3ccc(-c4ccncc4)cc3)[C@@H]2C1`?
DENV2 CPE rescue: 22*; SIRT5 inh: 3; E-selectin induc: 0

Results for C[C@@H]1CCCCO[C@H](CN(C)S(=O)(=O)c2ccc(F)cc2)[C@@H](C)CN([C@H](C)CO)C(=O)c2cc(NS(=O)(=O)c3ccccc3)ccc2O1 ?
DENV2 CPE rescue: 2; SIRT5 inh: 3; E-selectin induc: 0

Bioassay records (PubChem BioAssay)
